The source made the active and inactive calls. The calls are words filed in the database; no cut-off is given here.
How the values were obtained:
[1] = Binding affinity to HIV-1 FSS RNA; set-up: species or system Human immunodeficiency virus 1
[2] = Binding affinity to HIV-1 FSS RNA in HBS buffer at pH 7.4 assessed as dissociation rate by surface plasmon resonance analysis; set-up: species or system Human immunodeficiency virus 1
Summary of the method: (§1)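 RNA captured on SPR chips at low (~300 RU) and high (~1200 RU) density, each measured once. Compound flowed in HBS (0.01 M HEPES, 0.150 M NaCl, pH 7.4) at 60 μL/min over at least five concentrations, each injected at least twice. A 20 s 0.5 or 1 M NaCl pulse regenerated the chip where needed. Reference-subtracted, blank-corrected sensorgrams (association plus dissociation) were globally fit to 1:1 Langmuir; error is standard error of the fit.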

[3] = system: Human immunodeficiency virus 1; assay: Binding affinity to HIV-1 FSS RNA in HBS buffer at pH 7.4 assessed as association rate by surface plasmon resonance analysis; summary of the method: as §1
[4] = Binding affinity to HIV-1 FSS RNA after 10 mins by fluorescence titration analysis; set-up: species or system Human immunodeficiency virus 1
Summary of the method: (§2)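 Solution fluorescence titration in 20 mM HEPES, 150 mM NaCl. Compound at 1 μM, titrated with unlabeled HIV-1 FSS RNA (10 μM stock), FSS DNA or yeast tRNA (40 μM stocks). 10 min equilibration after each addition. Quenching of benzo[g]quinoline fluorescence read in triplicate 1 min apart, corrected for dilution; KD from saturable quenching. Error is SD.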

[5] = system: Human T-lymphotropic virus 2; assay: Binding affinity to HTLV-2 FSS RNA up to 3 uM by surface plasmon resonance analysis
[6] = Binding affinity to HIV-1 FSS RNA in HBS buffer at pH 7.4 by surface plasmon resonance analysis; set-up: species or system Human immunodeficiency virus 1; settings: read-out: Kd; summary of the method: as §1
HEK293FT [7] = assay: Binding affinity to HTLV-2 FSS RNA transfected in HEK293FT cells at 1 to 50 uM after 36 hrs by Renilla/firefly luciferase reporter gene assay; format: cell-based; settings: Human T-lymphotropic virus 2
Summary of the method: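 HEK293FT cells transiently transfected with pDualHTLV-2(−1) (Fluc made only via −1 frameshift at the HTLV-2 site) and treated 5 h later with compound (0–50 μM) in triplicate for 36 h at 37 °C. Fluc/Rluc ratio from lysate, relative to untreated transfected cells. Error is SEM.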

HEK293FT [8] = assay: Binding affinity to HIV-1 FSS RNA transfected in HEK293FT cells after 36 hrs by Renilla/firefly luciferase reporter gene assay; format: cell-based; settings: Human immunodeficiency virus 1
Summary of the method: (§3)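 HEK293FT cells (1.5 × 10^4/well) transiently transfected with pDualHIV(−1) or in-frame pDualHIV(0) Rluc–FSS–Fluc plasmid (0.2 μg). Compound (0–50 μM) added 5 h later, in triplicate, for 36 h at 37 °C. Fluc/Rluc ratio from lysate, expressed relative to untreated transfected cells (100%). Error is SEM.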

HEK293FT [9] = assay: Binding affinity to HIV-1 FSS RNA transfected in HEK293FT cells at 50 uM after 36 hrs by Renilla/firefly luciferase reporter gene assay; format: cell-based; settings: Human immunodeficiency virus 1; summary of the method: as §3
[10] = Cytotoxicity against HEK293FT cells assessed as cell viability at <60 uM after 24 hrs by WST-1 assay; format: cell-based; settings: human
Summary of the method: (§4)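 HEK293FT cells at 80% confluence in DMEM/10% FBS exposed to compound (up to 0.5 mM) or a water control, in triplicate, for 24 h at 37 °C. WST-1 reagent then added for 2 h. Absorbance at 450 minus 690 nm, blank-corrected, plotted against concentration. Error is SD of three measurements.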

[11] = Cellular uptake in nucleus of HEK293FT cells at 50 uM measured for 12 hrs by fluorescence microscopy; format: ADME, cell-based; settings: human
[12] = Cellular uptake in cytoplasm of HEK293FT cells at 50 uM measured for 12 hrs by fluorescence microscopy; format: ADME, cell-based; settings: human
[13] = Selectivity ratio of KD for yeast tRNA to KD for HIV-1 FSS RNA
Summary of the method: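 Ratios of fluorescence-titration KD values (20 mM HEPES, 150 mM NaCl; compound 1 μM): KD for FSS DNA or total yeast tRNA divided by KD for HIV-1 FSS RNA.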

[14] = Binding affinity to yeast tRNA after 10 mins by fluorescence titration analysis; set-up: species or system Saccharomyces cerevisiae; summary of the method: as §2
[15] = Binding affinity to FSS DNA (unknown origin) after 10 mins by fluorescence titration analysis; summary of the method: as §2
[16] = Binding affinity to HIV-1 FSS RNA in 20 mM HEPES buffer assessed as dissociation rate by surface plasmon resonance analysis in presence of 150 mM NaCl, 5 mM MgCl2 and 0.005 % tween-20; set-up: species or system Human immunodeficiency virus 1
Summary of the method: (§5)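 SPR with HIV-1 FSS RNA captured on low-density (~300 RU) and high-density (~1200 RU) chips. Compound flowed at 50 μL/min in 20 mM HEPES, 150 mM NaCl, 5 mM MgCl2, 0.005% Tween-20. 0.5 or 1 M NaCl regeneration as needed. Each concentration injected at least twice. Kinetic constants and KD from individual fits of reference-subtracted sensorgrams.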

[17] = system: Human immunodeficiency virus 1; assay: Binding affinity to HIV-1 FSS RNA in 20 mM HEPES buffer assessed as association rate by surface plasmon resonance analysis in presence of 150 mM NaCl, 5 mM MgCl2 and 0.005 % tween-20; summary of the method: as §5
[18] = Binding affinity to HIV-1 FSS RNA in 20 mM HEPES buffer by surface plasmon resonance analysis in presence of 150 mM NaCl, 5 mM MgCl2 and 0.005 % tween-20; set-up: species or system Human immunodeficiency virus 1; summary of the method: as §5
[19] = system: Human immunodeficiency virus 1; assay: Increase in HIV-1 NL4-3 reverse transcriptase p66/51 level at 10 to 40 uM by Western blotting analysis; format: functional, organism-based
Summary of the method: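 Pseudotyped virions from compound-treated producer cells, equal loads by p24 ELISA, pelleted through 20% sucrose at 100,000g. Western blot for RT and p24. Densitometry of nonsaturated bands gave p160/(p66+p51) and total RT/p24 ratios.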

[20] = system: Human immunodeficiency virus 1; assay: Antiviral activity against HIV-1 NL4-3 assessed as reduction in viral production […] after 24 hrs by fluorescence microscopy; format: functional, organism-based
Summary of the method: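 HEK293T producer cells transfected with GFP-marked pseudotyped HIV-1 vector plus VSV-G and treated with compound 4 h after transfection. Proviral GFP expression imaged by fluorescence microscopy 24 h after treatment, before virions were harvested.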

[21] = system: Human immunodeficiency virus 1; assay: Antiviral activity against HIV-1 NL4-3 assessed as reduction in viral infectivity in human TZM-bl cells after 48 hrs by firefly luciferase reporter gene assay; format: functional, organism-based; settings: Human immunodeficiency virus 1, NL4-3, TZM-bl
Summary of the method: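 Single-round infectivity of VSV-G pseudotyped HIV-1 (pDHIV3-GFP, NL4-3 genes minus nef/env) made in transfected HEK293T producer cells. Compounds added to producers 4 h post-transfection; virions harvested at 24 h, filtered, normalized by p24 ELISA. TZM-bl cells (10,000/well) infected with 500 pg p24/well in triplicate for 48 h; LTR-driven firefly luciferase luminescence read. EC50 derived from concentration series.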

[22] = system: Human immunodeficiency virus 1; assay: Antiviral activity against HIV-1 NL4-3 assessed as reduction in viral infectivity in human TZM-bl cells at 40 uM after 48 hrs by firefly luciferase reporter gene assay; format: functional; set-up: scale not given: the % may be the effect or the level left
[23] = system: Human immunodeficiency virus 1; assay: Antiviral activity against HIV-1 NL4-3 infected in TZM-bl cells after 24 hrs
[24] = Cytotoxicity against HEK293FT cells assessed as cell viability at >10 uM after 24 hrs by WST-1 assay; format: cell-based; settings: human; summary of the method: as §4

| SMILES | Dissociation rate constant (koff) [2] | Ka [3] | Kd [4] | Activity [5] | Kd [6] | Activity (HEK293FT [7]) | Activity (HEK293FT [8]) | Drug uptake [11] | Drug uptake [12] | EC50 [21] | further results |
| --- | --- | --- | --- | --- | --- | --- | --- | --- | --- | --- | --- |
| CN(C)CCCNC(=N)c1ccc(C(=N)NCCCN(C)C)cc1 |  |  |  |  |  |  |  |  |  |  | Kd [1]: 360000 nM |
| C=CC[C@H](NC(=O)c1cc2cc3ccccc3cc2nc1CC)C(=O)N1CCC[C@H]1C(=O)N[C@@H](Cc1ccccc1)C(=O)NCCCN | 2.25 ×10⁻² /s | 1.16 ×10³ /M/s | 409 nM | inactive | 19500 nM |  |  |  |  |  |  |
| CCc1nc2cc3ccccc3cc2cc1C(=O)N[C@@H](C/C=C/C[C@H](NC(=O)c1cc2cc3ccccc3cc2nc1CC)C(=O)N1CCC[C@H]1C(=O)N[C@@H](Cc1ccccc1)C(=O)NCCCN)C(=O)N1CCC[C@H]1C(=O)N[C@@H](Cc1ccccc1)C(=O)NCCCN | 3.75 ×10⁻³ /s | 3.99 ×10⁴ /M/s | 101 nM | inactive | 89 nM | inactive | Dose-dependent effect | Active | Active | 25600 nM | Activity (HEK293FT [9]): > 50%; Activity [10]: Non-toxic; Ratio [13]: 2.14; Kd [14]: 217 nM; Kd [15]: 118 nM; Kd [16]: 3.46 ×10⁻³ /s; Ka [17]: 3.68 ×10⁴ /M/s; Kd [18]: 96 nM; Activity [19]: Active; Activity [20]: Dose-dependent effect; Activity [22]: >90%; Activity [23]: Active |
| CCc1nc2cc3ccccc3cc2cc1C(=O)N[C@@H](CSSC[C@H](NC(=O)c1cc2cc3ccccc3cc2nc1CC)C(=O)N1CCC[C@H]1C(=O)N[C@@H](Cc1ccccc1)C(=O)NCCCN)C(=O)N1CCC[C@H]1C(=O)N[C@@H](Cc1ccccc1)C(=O)NCCCN | 7.92 ×10⁻³ /s | 1.07 ×10⁴ /M/s |  |  | 741 nM | inactive | 25% | Active | Active |  | Activity [24]: Toxic |
| CCc1nc2ccccc2cc1C(=O)N[C@@H](C/C=C/C[C@H](NC(=O)c1cc2ccccc2nc1CC)C(=O)N1CCC[C@H]1C(=O)N[C@@H](Cc1ccccc1)C(=O)NCCCN)C(=O)N1CCC[C@H]1C(=O)N[C@@H](Cc1ccccc1)C(=O)NCCCN | 7.5 ×10⁻³ /s | 1.62 ×10³ /M/s |  |  | 4660 nM |  |  |  |  |  |  |
| CC(C)(C)NC(=O)[C@@H]1CN(Cc2cccnc2)CCN1C[C@@H](O)C[C@@H](Cc1ccccc1)C(=O)N[C@H]1c2ccccc2C[C@H]1O [INDINAVIR] |  |  |  |  |  |  |  |  |  | 14.8 nM |  |

From ChEMBL document CHEMBL3120090, “High-affinity recognition of HIV-1 frameshift-stimulating RNA alters frameshifting in vitro and interferes with HIV-1 infectivity” (J Med Chem, 2014)
